From ChEMBL document CHEMBL3526049 (Drug Metab Dispos, 2012)

How the values were obtained:
[1] = Half life in wild-type Sprague-Dawley rat at 5 mg/kg, po by LC-MS/MS analysis; format: ADME, organism-based; set-up: dose 5 mg/kg, route oral; details: in vivo
Summary of the method: (§1)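 Male Sprague-Dawley rats (knockouts age- and weight-matched to wild type), femoral-artery and vein cannulated, recovered ≥2 days. IV/oral crossover: 1 mg/kg IV bolus on day 0, then after a 3-day washout 5 mg/kg oral gavage in 10 ml/kg 50% Cremophor EL in ethanol. Arterial plasma 0–24 h, protein-precipitated, LC-MS/MS (positive ion, 1–5000 ng/ml). Noncompartmental analysis; n=5–9.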

[2] = Volume of distribution at steady state in BCRP knockout Sprague-Dawley rat at 1 mg/kg, iv by LC-MS/MS analysis; format: ADME, organism-based; set-up: dose 1 mg/kg, route intravenous; details: in vivo, read-out: Vdss
Summary of the method: (§2)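 Male Sprague-Dawley rats (knockout or wild type matched for age and weight), femoral artery and vein cannulated, at least 2 days recovery. Crossover design: IV bolus 1 mg/kg on day 0 (saline with 0.2 M equivalents HCl), oral gavage 10 mg/kg on day 3 (water with 0.2 M equivalents HCl). Arterial plasma sampled to 24 h (Mdr1a oral arm to 4 h). Analysed by LC-MS/MS and noncompartmental analysis.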

[3] = Drug excretion in bile duct-cannulated MDR1A knockout Sprague-Dawley rat feces at 1 mg/kg, iv up to 24 hrs; format: ADME, organism-based; set-up: dose 1 mg/kg, route intravenous; details: faeces, read-out: Drug excretion
Summary of the method: (§3)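 Male Sprague-Dawley rats with bile-duct and femoral cannulation, housed in metabolism cages. Given an IV bolus of 1 mg/kg in 2 ml/kg 50% Cremophor EL in ethanol. Urine, bile and feces collected in toto 0–24 h, with cage wash at 24 h. Amounts quantified by LC-MS/MS and expressed as % of dose; n=6–12.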

[4] = Drug excretion in bile duct-cannulated MDR1A knockout Sprague-Dawley rat urine at 1 mg/kg, iv up to 24 hrs; format: ADME, organism-based; set-up: dose 1 mg/kg, route intravenous; details: read-out: Drug excretion
Summary of the method: (§4)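 Male Sprague-Dawley Mdr1a knockout rats with bile duct and femoral cannulas, housed in metabolism cages. […] Urine, bile and feces were collected in total over 0–24 h, and cage wash was taken at 24 h.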

[5] = system: Brain; test: Drug uptake in BCRP knockout Sprague-Dawley rat brain at 1 mg/kg, iv; format: ADME, organism-based; set-up: dose 1 mg/kg, route intravenous; details: in vivo
[6] = Clearance in MDR1A knockout Sprague-Dawley rat at 1 mg/kg, iv by LC-MS/MS analysis; details: in vivo
[7] = Half life in MRP2 knockout Sprague-Dawley rat at 5 mg/kg, po by LC-MS/MS analysis; format: ADME, organism-based; set-up: dose 5 mg/kg, route oral; details: in vivo; summary of the method: as §1
[8] = Tmax in BCRP knockout Sprague-Dawley rat at 5 mg/kg, po by LC-MS/MS analysis; format: ADME, organism-based; set-up: dose 5 mg/kg, route oral; details: in vivo; summary of the method: as §1
[9] = Cmax in BCRP knockout Sprague-Dawley rat at 5 mg/kg, po by LC-MS/MS analysis; format: ADME, organism-based; set-up: dose 5 mg/kg, route oral; details: in vivo; summary of the method: as §1
[10] = Oral bioavailability in BCRP knockout Sprague-Dawley rat at 5 mg/kg by LC-MS/MS analysis; format: ADME, organism-based; details: in vivo; summary of the method: as §1
[11] = system: Kidney; test: Drug uptake in MDR1A knockout Sprague-Dawley rat kidney at 1 mg/kg, iv; format: ADME, organism-based; set-up: dose 1 mg/kg, route intravenous; details: in vivo
[12] = Clearance in wild-type Sprague-Dawley rat at 1 mg/kg, iv by LC-MS/MS analysis; details: in vivo
[13] = Half life in BCRP knockout Sprague-Dawley rat at 1 mg/kg, iv by LC-MS/MS analysis; format: ADME, organism-based; set-up: dose 1 mg/kg, route intravenous; details: in vivo; summary of the method: as §2
[14] = Half life in MDR1A knockout Sprague-Dawley rat at 5 mg/kg, po by LC-MS/MS analysis; format: ADME, organism-based; set-up: dose 5 mg/kg, route oral; details: in vivo; summary of the method: as §1
[15] = Oral bioavailability in MRP2 knockout Sprague-Dawley rat at 5 mg/kg by LC-MS/MS analysis; format: ADME, organism-based; details: in vivo; summary of the method: as §1
[16] = Tmax in MDR1A knockout Sprague-Dawley rat at 5 mg/kg, po by LC-MS/MS analysis; format: ADME, organism-based; set-up: dose 5 mg/kg, route oral; details: in vivo
[17] = Oral bioavailability in wild-type Sprague-Dawley rat at 5 mg/kg by LC-MS/MS analysis; format: ADME, organism-based; details: in vivo; summary of the method: as §1
[18] = Cmax in MRP2 knockout Sprague-Dawley rat at 5 mg/kg, po by LC-MS/MS analysis; format: ADME, organism-based; set-up: dose 5 mg/kg, route oral; details: in vivo; summary of the method: as §1
[19] = AUC (infinity) in BCRP knockout Sprague-Dawley rat at 1 mg/kg, iv by LC-MS/MS analysis; format: ADME, organism-based; set-up: time infinity, dose 1 mg/kg, route intravenous; details: plasma
[20] = Volume of distribution at steady state in MDR1A knockout Sprague-Dawley rat at 1 mg/kg, iv by LC-MS/MS analysis; format: ADME, organism-based; set-up: dose 1 mg/kg, route intravenous; details: in vivo, read-out: Vdss; summary of the method: as §2
[21] = Tmax in wild-type Sprague-Dawley rat at 5 mg/kg, po by LC-MS/MS analysis; format: ADME, organism-based; set-up: dose 5 mg/kg, route oral; details: in vivo; summary of the method: as §1
[22] = Drug excretion in bile duct-cannulated wild-type Sprague-Dawley rat feces at 1 mg/kg, iv up to 24 hrs; format: ADME, organism-based; set-up: dose 1 mg/kg, route intravenous; details: faeces, read-out: Drug excretion; summary of the method: as §3
[23] = system: Liver; test: Drug uptake in BCRP knockout Sprague-Dawley rat liver at 1 mg/kg, iv; format: ADME, organism-based; set-up: dose 1 mg/kg, route intravenous; details: in vivo
[24] = Drug excretion in bile duct-cannulated MDR1A knockout Sprague-Dawley rat bile at 1 mg/kg, iv up to 24 hrs; format: ADME, organism-based; set-up: dose 1 mg/kg, route intravenous; details: read-out: Drug excretion; summary of the method: as §4
[25] = Volume of distribution at steady state in wild-type Sprague-Dawley rat at 1 mg/kg, iv by LC-MS/MS analysis; format: ADME, organism-based; set-up: dose 1 mg/kg, route intravenous; details: in vivo, read-out: Vdss; summary of the method: as §2
[26] = system: Liver; test: Drug uptake in MDR1A knockout Sprague-Dawley rat liver at 1 mg/kg, iv; format: ADME, organism-based; set-up: dose 1 mg/kg, route intravenous; details: in vivo
[27] = system: Rattus norvegicus; test: AUC (infinity) in MRP2 knockout Sprague-Dawley rat at 1 mg/kg, iv by LC-MS/MS analysis; format: ADME, organism-based, Plasma; set-up: time infinity, dose 1 mg/kg, route intravenous; details: in vivo

For `CC(=O)O[C@H]1C(=O)[C@@]2(C)[C@H]([C@H](OC(=O)c3ccccc3)[C@]3(O)C[C@H](OC(=O)[C@H](O)[C@@H](NC(=O)c4ccccc4)c4ccccc4)C(C)=C1C3(C)C)[C@]1(OC(C)=O)CO[C@@H]1C[C@@H]2O` [PACLITAXEL], the half-life [1] was 4.4 h, the Vd [2] was 29.1 L/kg and the dose excreted at 24 h [3] was 0.21%. For the same compound, the dose excreted at 24 h [4] was 0.14%, the Drug uptake [5] was “Active” and the clearance [6] was 66.7 mL/min/kg. The half-life [7] was 9.4 h, the Tmax [8] was 0.9 h and the Cmax [9] was 40 ng/mL. For the same compound, the bioavailability [10] was 13%, the Drug uptake [11] was “Active” and the clearance [12] was 112 mL/min/kg. It also gave a half-life [13] of 6.4 h, a half-life [14] of 10 h and a bioavailability [15] of 27%. It also gave a Tmax [16] of 1.2 h, a bioavailability [17] of 12% and a Cmax [18] of 151 ng/mL. For the same compound, the AUC(0-inf) [19] was 171 ng·h/mL, the Vd [20] was 38.1 L/kg and the Tmax [21] was 0.8 h. For the same compound, the dose excreted at 24 h [22] was 2.3%, the Drug uptake [23] was “Active” and the dose excreted at 24 h [24] was 0%. The Vd [25] was 30.3 L/kg, the Drug uptake [26] was “Active” and the AUC [27] was 375 ng·h/mL.
